# Experiments:
# [1] = tested on: Mycobacterium tuberculosis; test: Antibacterial activity against wild type Mycobacterium tuberculosis CDC1551 incubated for 10 days by resazurin dye based microtiter plate assay; assay type: functional; settings: CDC1551, 240 h, time 10 day
# How it was run: (§1)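 MIC in 7H9-ADC-Tween 80 medium. Strains (CDC1551 WT, rv0443 KO) grown to mid-log (OD600 ~0.8), diluted to OD600 0.01, exposed to serial antibiotic dilutions for 10 days at 37 °C; MIC read by resazurin blue test.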
# [2] = tested on: Mycobacterium tuberculosis; test: Antibacterial activity against Mycobacterium tuberculosis rv0443 knockout strain incubated for 10 days by resazurin dye based microtiter plate assay; assay type: functional; settings: rv0443, 240 h, time 10 day; how it was run: as §1
smiles,measurement,setting,value
CO[C@H]1/C=C/O[C@@]2(C)Oc3c(C)c(O)c4c(O)c(c(/C=N/N5CCN(C)CC5)c(O)c4c3C2=O)NC(=O)/C(C)=C\C=C\[C@H](C)[C@H](O)[C@@H](C)[C@@H](O)[C@@H](C)[C@H](OC(C)=O)[C@@H]1C [RIFAMPIN],MIC,[1],2.5 ng/mL
same,MIC,[2],2.5 ng/mL
